These results are taken from paper PMC7615481 (The Journal of biological chemistry, 2023).

The test system of assay [1] is hmCYC chimeric GC-C. The assay can be described thus: In vitro GC assay, MgGTP as substrate, Lubrol-stimulated, hmCYC. The following applies: 1 mM MgATP, 1 mM MgGTP, 0.1% Lubrol-PX; Fig. 4A. It is filed as biochemical.
Assay [2] concerns GC-CK516A. The following applies: ref [25]; cited from earlier work.
In assay [3] the test system is GC-CK516A. The conditions noted are these: Mg2+; ref [25]; cited from earlier work.
The target in assay [4] is T1, human GC-C (Homo sapiens, UniProt P25092). The following applies: Mn2+ as metal ion; ref [25]; cited from earlier work.
Assay [5] has as its system mhCYC chimeric GC-C. In words: In vitro GC assay, MgGTP as substrate, Lubrol-stimulated, mhCYC. Format: biochemical. The conditions noted are these: 1 mM MgATP, 1 mM MgGTP, 0.1% Lubrol-PX; Fig. 4A.
Assay [6] has as its system hmCYC chimeric GC-C. In words: In vitro GC assay, MnGTP as substrate, hmCYC. Format: biochemical. The conditions noted are these: 1 mM MnATP, 1 mM MnGTP; Fig. 4B.
The test system of assay [7] is chimeric receptor harboring the mouse KHD. It is filed as biochemical. The following applies: 0.1% Lubrol-PX, MgGTP.
In assay [8] the test system is hGC-C. The following applies: Mg2+ as metal ion cofactor, ref [25]; cited from earlier work.
Assay [9] has as its system GC-C. The conditions noted are these: in vitro; ref [38]; cited from earlier work.
In assay [10] the target is T2, mouse GC-C (Mus musculus, UniProt Q3UWA6).
T2 sequence (Q3UWA6 20-1072): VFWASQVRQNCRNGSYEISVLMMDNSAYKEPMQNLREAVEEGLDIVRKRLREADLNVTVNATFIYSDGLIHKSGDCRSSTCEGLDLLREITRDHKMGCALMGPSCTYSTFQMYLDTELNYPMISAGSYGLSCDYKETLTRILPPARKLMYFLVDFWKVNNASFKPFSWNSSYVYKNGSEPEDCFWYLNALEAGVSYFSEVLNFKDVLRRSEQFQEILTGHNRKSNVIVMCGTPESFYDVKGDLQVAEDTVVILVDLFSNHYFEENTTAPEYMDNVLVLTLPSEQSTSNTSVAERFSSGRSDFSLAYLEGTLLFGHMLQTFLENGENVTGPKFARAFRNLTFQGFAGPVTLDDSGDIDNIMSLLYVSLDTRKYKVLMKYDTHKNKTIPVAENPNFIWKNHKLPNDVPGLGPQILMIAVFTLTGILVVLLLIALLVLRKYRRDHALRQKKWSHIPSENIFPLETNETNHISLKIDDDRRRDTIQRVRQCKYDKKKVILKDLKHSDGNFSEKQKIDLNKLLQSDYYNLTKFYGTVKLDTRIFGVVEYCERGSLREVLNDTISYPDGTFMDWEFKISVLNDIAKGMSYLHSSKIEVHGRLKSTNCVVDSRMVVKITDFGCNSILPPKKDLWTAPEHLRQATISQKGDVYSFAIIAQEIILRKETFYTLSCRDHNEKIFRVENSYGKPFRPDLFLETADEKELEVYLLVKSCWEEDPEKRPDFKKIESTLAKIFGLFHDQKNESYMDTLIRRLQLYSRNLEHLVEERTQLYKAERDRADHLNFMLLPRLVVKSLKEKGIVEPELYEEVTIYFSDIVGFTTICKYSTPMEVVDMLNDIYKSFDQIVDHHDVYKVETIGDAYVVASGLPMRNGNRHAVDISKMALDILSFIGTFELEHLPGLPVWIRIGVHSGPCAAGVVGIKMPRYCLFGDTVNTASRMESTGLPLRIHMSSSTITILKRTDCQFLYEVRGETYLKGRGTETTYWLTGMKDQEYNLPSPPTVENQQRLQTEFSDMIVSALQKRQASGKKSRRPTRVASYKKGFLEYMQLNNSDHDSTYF
The assay can be described thus: In vitro GC assay, MnGTP as substrate, mGC-C. It is filed as biochemical. The conditions noted are these: 1 mM MnATP, 1 mM MnGTP; Fig. 4B.

The target in assay [11] is T2, mouse GC-C. In words: In vitro GC assay, MgGTP as substrate, with or without Lubrol, mGC-C. Format: biochemical. The conditions noted are these: 1 mM MgGTP, Fig. 4A.
For assay [12], the target named is T1, human GC-C. In words: In vitro GC assay, MnGTP as substrate, hGC-C. Format: biochemical. The conditions noted are these: 1 mM MnATP, 1 mM MnGTP; Fig. 4B.
In assay [13] the test system is mhICD chimeric GC-C receptor. Format: binding. The conditions noted are these: words; Fig. 2H lower panel.
The target of assay [14] is T2, mouse GC-C. It is filed as cell-based.
For assay [15], the target named is T1, human GC-C. The following applies: ref [21]; cited from earlier work.
The subject of assay [16] is mice. The following applies: mouse, in vivo; cited from earlier work.
Assay [17] concerns mice lacking GC-C. The following applies: ref [12]; cited from earlier work.
For assay [18], the system named is WT or GCD chimeric GC-C. Format: binding. The conditions noted are these: monolayers of HEK293E; Fig. 3E.
The subject of assay [19] is hmCYC chimeric GC-C. It is filed as cell-based.
Assay [20] concerns mouse GC-C variant 2. In words: Radiolabeled ST binding to monolayers, mouse GC-C variant 2. The conditions noted are these: monolayer HEK293E, Fig. 1E, three experiments.
Assay [21] has as its system mouse GC-C variant 2. In words: Ligand-stimulated cGMP production in HEK293E cells, mouse GC-C variant 2. The following applies: 10^−6 M ST, RIA, Fig. 1D. Format: cell-based. The method, boiled down:
(§1)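 HEK293E cells expressing the mouse GC-C variant were preincubated for 30 min at 37 °C in a humidified CO₂ incubator in DMEM-HG with serum, antibiotics and 500 μM IBMX. They were then exposed to medium alone or 10⁻⁶ M ST for 30 min. Monolayers were lysed in 0.1 N HCl, and cGMP was measured by RIA and normalized to cell-surface receptor amount. Representative of three independent experiments.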

In assay [22] the test system is mouse GC-C variant 1. The assay can be described thus: Ligand-stimulated cGMP production in HEK293E cells, mouse GC-C variant 1. Format: cell-based. The following applies: 10^−6 M ST, RIA, Fig. 1D. In short, it runs like this:
as §1

Entries after “also recorded” stand apart in the source; their conditions may differ. Positions of bridges follow the written chain, without caps; N, C: chain ends. Residues, ends and D or L forms follow the SMILES beside them.

T1 sequence (P25092 24-1073): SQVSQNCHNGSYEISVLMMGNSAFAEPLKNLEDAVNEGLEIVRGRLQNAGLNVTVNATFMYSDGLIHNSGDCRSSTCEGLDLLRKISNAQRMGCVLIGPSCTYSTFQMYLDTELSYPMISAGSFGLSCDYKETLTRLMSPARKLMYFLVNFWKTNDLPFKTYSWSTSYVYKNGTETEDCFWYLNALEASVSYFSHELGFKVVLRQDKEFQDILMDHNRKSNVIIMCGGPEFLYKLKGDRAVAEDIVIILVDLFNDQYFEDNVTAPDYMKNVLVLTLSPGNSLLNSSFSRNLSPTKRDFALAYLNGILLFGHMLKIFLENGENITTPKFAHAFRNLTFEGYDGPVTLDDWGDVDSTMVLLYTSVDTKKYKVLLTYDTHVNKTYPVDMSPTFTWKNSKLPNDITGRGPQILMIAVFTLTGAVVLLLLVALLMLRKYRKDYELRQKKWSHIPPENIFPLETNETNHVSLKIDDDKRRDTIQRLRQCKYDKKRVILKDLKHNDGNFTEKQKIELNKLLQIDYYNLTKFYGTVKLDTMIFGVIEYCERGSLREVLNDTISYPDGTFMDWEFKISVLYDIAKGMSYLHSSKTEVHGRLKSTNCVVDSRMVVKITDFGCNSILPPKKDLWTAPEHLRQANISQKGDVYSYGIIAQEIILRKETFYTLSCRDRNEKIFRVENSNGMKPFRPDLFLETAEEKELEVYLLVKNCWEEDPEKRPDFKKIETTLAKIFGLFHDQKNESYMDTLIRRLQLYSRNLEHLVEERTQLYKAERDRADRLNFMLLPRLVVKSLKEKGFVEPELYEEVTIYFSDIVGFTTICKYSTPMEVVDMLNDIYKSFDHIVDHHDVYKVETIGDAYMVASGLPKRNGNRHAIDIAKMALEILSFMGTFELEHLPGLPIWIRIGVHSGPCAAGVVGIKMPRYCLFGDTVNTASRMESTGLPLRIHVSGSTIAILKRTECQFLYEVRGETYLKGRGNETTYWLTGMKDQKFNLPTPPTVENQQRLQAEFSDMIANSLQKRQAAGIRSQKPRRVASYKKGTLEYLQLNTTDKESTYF

On to `Nc1ncnc2c1ncn2[C@@H]1O[C@H](COP(=O)(O)OP(=O)(O)OP(=O)(O)O)[C@@H](O)[C@H]1O` [ATP], for which the “ATP-mediated inhibition of Lubrol-stimulated GC activity, hmCYC” value in assay [1] is “retained”. In [2], the “ATP inhibition of GC activity with Mn2+, GC-CK516A” value is given as “inhibition is also seen”. Further, the “ATP inhibition of Lubrol-stimulated GC activity, GC-CK516A” value in assay [3] is “inhibition is lost”. In addition, in assay [4], the “ATP inhibition of GC activity with Mn2+” value is “inhibits GC activity when Mn^2+ is the metal ion used in assays”. The “ATP-mediated inhibition of Lubrol-stimulated GC activity, mhCYC” value in assay [5] was “lost”. Besides, in [6], the “ATP-mediated inhibition of MnGTP-mediated activity, hmCYC” value was “displayed ATP-mediated inhibition of MnGTP-mediated activity”. Also, the “ATP inhibition of detergent-mediated activity, chimeric receptor harboring the mouse KHD” value in assay [7] is “no inhibition of detergent-mediated activity by ATP”. In addition, the “ATP inhibition of Lubrol-stimulated GC activity” value in assay [8] is reported as “inhibits Lubrol-stimulated GC activity”. Further, in assay [9], the “ATP inhibition of MnGTP-mediated and detergent-mediated GC activity” value was “inhibit in vitro MnGTP-mediated and detergent-mediated GC activity”. In addition, in assay [10], the “ATP-mediated inhibition of GC activity with MnGTP, mGC-C” value is “remained; also recorded: displayed ATP-mediated inhibition of MnGTP-mediated activity”. In addition, the “ATP-mediated inhibition of Lubrol-stimulated GC activity, mGC-C” value in assay [11] (1 mM MgATP, 0.1% Lubrol-PX) is “lost and no allosteric inhibition of guanylyl cyclase activity and no inhibition of detergent-mediated activity by ATP”. For the same compound, the “ATP-mediated inhibition of GC activity with MnGTP, hGC-C” value in assay [12] is given as “remained”.
With `CC(C)C[C@@H]1NC(=O)[C@H](CCC(=O)O)NC(=O)[C@@H]2CSSC[C@@H]3NC(=O)[C@H](C)NC(=O)[C@@H]4CCCN4C(=O)[C@H](CC(N)=O)NC(=O)[C@H](CSSC[C@H](NC(=O)[C@H](Cc4ccc(O)cc4)NC(=O)[C@H](CC(N)=O)NC(=O)[C@H](CO)NC(=O)[C@H](CO)NC(=O)[C@@H](N)CC(N)=O)C(=O)N2)NC(=O)[C@H](CSSC[C@@H](C(=O)N[C@@H](Cc2ccc(O)cc2)C(=O)O)NC(=O)CNC(=O)[C@H]([C@@H](C)O)NC3=O)NC1=O` [ST] (H-NSSNYCCELCCNPACTGCY-OH; disulfide 6-11, 7-15, 10-18; N-terminus and C-terminus assumed), in [13], the “affinity to the ST peptide of the mhICD chimera” value is reported as “reduced affinity to the ST peptide”. In assay [14], the “accumulation of cGMP at saturating ST, mGC-C” value is “much reduced in comparison with cells expressing hGC-C” and the “intracellular cGMP accumulation, mGC-C lower than hGC-C” value is ~ 10 fold. The “affinity of plasma membrane- and endoplasmic reticulum–associated hGC-C for ST” value in [15] is reported as “comparable affinities”. In addition, the “accumulation of fluid in the gut of mice on ST treatment” value in assay [16] is recorded as “leads to the accumulation of fluid in the gut”. For the same compound, the “ST-induced fluid accumulation in mice lacking GC-C” value in [17] is “resistant to ST-induced fluid accumulation”. The “binding to ST of GCD chimeric receptors” value in assay [18] is “determined by the ECD”. Also, the “cGMP accumulation, hmCYC versus hGC-C” value in assay [19] is “log order reduction in cGMP accumulation when compared to hGC-C”. Also, the “ligand binding ability of variant 2” value in assay [20] is listed as “marked reduction in the ligand binding ability”. Also, the “cGMP levels on ST treatment, variant 2” value in assay [21] was “remained unchanged”. For the same compound, in assay [22], the “cGMP levels on ST treatment, variant 1” value is “significant increase in cGMP levels”.
Regarding MgGTP, the “GC activity of mGC-C in the presence of MgGTP” value in [11] (4 mM free MgCl2, 37 °C 10 min, words) is recorded as “lower than that of hGC-C”.
